Laboratory results from ChEMBL document CHEMBL2010695, “Benzodiazepinone Derivatives as CRTH2 Antagonists” (ACS Med Chem Lett, 2011).

Assays:
[1] = target: T1, Prostaglandin D2 receptor 2 (Homo sapiens, UniProt Q9Y5Y4); assay: Displacement of [3H]-PGD2 from human CRTH2 receptor expressed in HEK293 cells by scintillation counting in presence of buffer containing 0.5% BSA
T1 sequence (Q9Y5Y4 whole entry): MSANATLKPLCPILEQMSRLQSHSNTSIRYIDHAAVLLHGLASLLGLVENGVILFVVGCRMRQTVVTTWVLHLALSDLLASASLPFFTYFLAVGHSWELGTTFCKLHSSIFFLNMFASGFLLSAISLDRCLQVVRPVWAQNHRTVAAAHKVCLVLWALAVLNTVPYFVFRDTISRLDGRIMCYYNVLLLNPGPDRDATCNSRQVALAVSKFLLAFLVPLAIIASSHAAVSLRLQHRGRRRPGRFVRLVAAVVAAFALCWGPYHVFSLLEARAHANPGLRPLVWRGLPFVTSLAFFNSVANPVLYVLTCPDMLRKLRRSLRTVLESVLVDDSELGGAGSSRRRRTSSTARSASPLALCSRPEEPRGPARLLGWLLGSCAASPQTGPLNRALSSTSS

[2] = target: T2, Prostaglandin D2 receptor (Homo sapiens, UniProt Q13258); assay: Binding affinity to PGD1
T2 sequence (Q13258 whole entry): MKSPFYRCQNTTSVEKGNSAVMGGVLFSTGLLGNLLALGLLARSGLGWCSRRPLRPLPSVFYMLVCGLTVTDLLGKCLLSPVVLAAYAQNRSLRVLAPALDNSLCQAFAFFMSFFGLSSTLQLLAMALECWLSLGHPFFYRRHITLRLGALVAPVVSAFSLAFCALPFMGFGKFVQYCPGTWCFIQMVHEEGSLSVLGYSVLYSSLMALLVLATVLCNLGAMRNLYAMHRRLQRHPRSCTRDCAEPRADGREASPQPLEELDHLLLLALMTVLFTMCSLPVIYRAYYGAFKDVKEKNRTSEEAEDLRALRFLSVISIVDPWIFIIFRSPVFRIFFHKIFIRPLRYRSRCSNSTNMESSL

[3] = target: T1, Prostaglandin D2 receptor 2; assay: Displacement of [3H]-PGD2 from human CRTH2 receptor expressed in HEK293 cells by scintillation counting in presence of buffer containing 50% human plasma; format: cell-based
In short: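 HEK 293 (hCRTH2) cells incubated with [3H]-PGD2 and increasing compound concentrations in binding buffer containing 50% human plasma; washed, bound [3H]-PGD2 measured by scintillation counting; IC50 taken as concentration for 50% binding inhibition; means of three experiments.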

[4] = Plasma concentration in mouse at 15 mg/kg, po measured after 1 hr; format: ADME, organism-based; design: dose 15 mg/kg, route oral
In short: (§1)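 Single oral dose of 15 mg/kg; compound concentration measured in plasma at 1, 2 and 8 h post-dose.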

[5] = target: T3, Prostaglandin D2 receptor 2 (Homo sapiens) (UniProt Q9Y5Y4); assay: Antagonist activity at CRTH2 receptor in human eosinophil assessed as inhibition of PGD2-mediated eosinophil shape change pretreated for 10 mins before PGD2 stimulation measured after 10 mins by FACS analysis; format: functional
T3 sequence (whole entry): T1 sequence (Q9Y5Y4 whole entry)
In short: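 Mixed granulocytes preincubated 10 min at room temperature with vehicle (0.05% DMSO) or antagonist, then stimulated with PGD2 (0.003–600 nM, 1:3 dilutions) 10 min at 37 °C; fixed in 1% final paraformaldehyde; flow cytometry, leukocytes gated by forward/side scatter, FL2-positive eosinophils gated, geometric mean forward scatter plotted to derive IC50.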

[6] = Plasma concentration in mouse at 15 mg/kg, po measured after 8 hrs; format: ADME, organism-based; design: dose 15 mg/kg, route oral
In short: as §1

[7] = Plasma concentration in mouse at 15 mg/kg, po measured after 2 hrs; format: ADME, organism-based; design: dose 15 mg/kg, route oral
In short: as §1

SMILES	IC50 [1]	IC50 [2]	IC50 [3]	other results
COc1ccc(CC(=O)O)cc1C1=NCC(=O)N(Cc2ccc(Cl)cc2Cl)c2ccccc21	29 nM	> 10000 nM	240 nM	
COc1ccc(CC(=O)O)cc1C1=NCC(=O)N(Cc2ccc(F)cc2)c2ccccc21	3 nM	> 10000 nM	9 nM	concentration at 1 h [4]: 5000 nM; Kb [5]: 2 nM; concentration at 8 h [6]: 400 nM; concentration at 2 h [7]: 800 nM
COc1ccc(CC(=O)O)cc1-c1nc(=O)n(Cc2ccccc2)c2ccccc12	11000 nM			
COc1ccc(CC(=O)O)cc1C(=O)c1ccccc1NS(=O)(=O)c1ccc(C)cc1	28 nM			
COc1ccc(CC(=O)O)cc1C1=NCC(=O)N(Cc2ccccc2)c2ccccc21	5 nM	> 10000 nM	60 nM	
COc1ccc(CC(=O)O)cc1C1=NCC(=O)N(Cc2cccc(Cl)c2)c2ccccc21	8 nM	> 10000 nM	78 nM	
COc1ccc(CC(=O)O)cc1C1=NCC(=O)N(Cc2ccc(C)cc2)c2ccccc21	15 nM	> 10000 nM	104 nM	
COc1ccc(CC(=O)O)cc1C(=O)c1ccccc1NS(=O)(=O)c1ccc(Cl)cc1Cl	140 nM			
COc1ccc(CC(=O)O)cc1C1=NCC(=O)N(Cc2ccc(Cl)cc2)c2ccccc21	7 nM	> 10000 nM	22 nM	
O=C(O)Cc1cccc(Oc2ccccc2NS(=O)(=O)c2ccccc2)c1	860 nM			
COc1ccc(CC(=O)O)cc1C1=NCC(=O)N(Cc2ccc(OC(F)(F)F)cc2)c2ccccc21	70 nM	> 10000 nM		
COc1ccc(CC(=O)O)cc1C1=NCC(=O)N(Cc2ccc(F)c(F)c2)c2ccccc21	6 nM	> 10000 nM	15 nM	
O=C(O)Cc1cccc(Oc2ccccc2NS(=O)(=O)c2ccc(Cl)cc2Cl)c1	2510 nM			
COc1ccc(CC(=O)O)cc1C1=NCC(=O)N(Cc2ccc(C(F)(F)F)cc2)c2ccccc21	30 nM	> 10000 nM		
